Assay results from ChEMBL document CHEMBL4689842, “EUbOPEN Chemogenomics Library wave 1” (2021).

Tested on: Fibroblast
Assay: Multiplex assay against human fibroblast
Format: toxicity, cell-based
How it was run: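 Cells were classed with CellPathfinder machine-learning gating, first as Hoechst high-intensity objects or normal cells, then (normal cells) as healthy, pyknosed or fragmented nuclei, and finally (pyknosed cells) as mitotic or apoptotic. Staining of live cells at seeding used Hoechst33342, BioTracker Green Microtubule Cytoskeleton Dye, MitoTracker Red and Annexin V Alexa Fluor 680, with imaging on a CQ1 microscope at 37°C and 5% CO2 after compound addition. Tubulin, mitochondrial-mass and membrane-permeability phenotypes are per cents of healthy-nucleus cells.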

[1] = 12 h, 1 µM, compound concentration 1 uM, replicate 1
[2] = 12 h, 1 µM, compound concentration 1 uM, replicate 2
[3] = 12 h, 10 µM, compound concentration 10 uM, replicate 1
[4] = 12 h, 10 µM, compound concentration 10 uM, replicate 2
[5] = 24 h, 1 µM, compound concentration 1 uM, replicate 1
[6] = 24 h, 1 µM, compound concentration 1 uM, replicate 2
[7] = 24 h, 10 µM, compound concentration 10 uM, replicate 1
[8] = 24 h, 10 µM, compound concentration 10 uM, replicate 2
[9] = 48 h, 1 µM, compound concentration 1 uM, replicate 1
[10] = 48 h, 1 µM, compound concentration 1 uM, replicate 2
[11] = 48 h, 10 µM, compound concentration 10 uM, replicate 1
[12] = 48 h, 10 µM, compound concentration 10 uM, replicate 2

SMILES: CC(C)OC(=O)N1CCC(Oc2ncnc3c2cnn3-c2ccc(S(C)(=O)=O)cc2F)CC1
- Population Apoptotic (%) [1]: 64%
- Population Fragmented Nuclei (%) [1]: 27%
- Population Healthy Nuclei (%) [1]: 50%
- Population Hoechst High Intensity Objects (%) [1]: 13%
- Population Membrane Permeable-Phenotype (%) [1]: 27%
- Population Mitochondria Different-Phenotype (%) [1]: 0%
- Population Mitotic Cells (%) [1]: 35%
- Population Normal (%) [1]: 86%
- Population Pyknosed Nuclei (%) [1]: 22%
- Population Tubulin-Different-Phenotype (%) [1]: 24%
- Total Cell Count [1]: 86
- Population Apoptotic (%) [2]: 33%
- Population Fragmented Nuclei (%) [2]: 5%
- Population Healthy Nuclei (%) [2]: 91%
- Population Hoechst High Intensity Objects (%) [2]: 7%
- Population Membrane Permeable-Phenotype (%) [2]: 4%
- Population Mitochondria Different-Phenotype (%) [2]: 8%
- Population Mitotic Cells (%) [2]: 66%
- Population Normal (%) [2]: 92%
- Population Pyknosed Nuclei (%) [2]: 3%
- Population Tubulin-Different-Phenotype (%) [2]: 7%
- Total Cell Count [2]: 97
- Population Apoptotic (%) [3]: 58%
- Population Fragmented Nuclei (%) [3]: 21%
- Population Healthy Nuclei (%) [3]: 43%
- Population Hoechst High Intensity Objects (%) [3]: 10%
- Population Membrane Permeable-Phenotype (%) [3]: 17%
- Population Mitochondria Different-Phenotype (%) [3]: 22%
- Population Mitotic Cells (%) [3]: 41%
- Population Normal (%) [3]: 89%
- Population Pyknosed Nuclei (%) [3]: 34%
- Population Tubulin-Different-Phenotype (%) [3]: 58%
- Total Cell Count [3]: 164
- Population Apoptotic (%) [4]: 18%
- Population Fragmented Nuclei (%) [4]: 5%
- Population Healthy Nuclei (%) [4]: 77%
- Population Hoechst High Intensity Objects (%) [4]: 6%
- Population Membrane Permeable-Phenotype (%) [4]: 0%
- Population Mitochondria Different-Phenotype (%) [4]: 5%
- Population Mitotic Cells (%) [4]: 81%
- Population Normal (%) [4]: 93%
- Population Pyknosed Nuclei (%) [4]: 16%
- Population Tubulin-Different-Phenotype (%) [4]: 28%
- Total Cell Count [4]: 72
- Population Apoptotic (%) [5]: 66%
- Population Fragmented Nuclei (%) [5]: 20%
- Population Healthy Nuclei (%) [5]: 58%
- Population Hoechst High Intensity Objects (%) [5]: 13%
- Population Membrane Permeable-Phenotype (%) [5]: 33%
- Population Mitochondria Different-Phenotype (%) [5]: 4%
- Population Mitotic Cells (%) [5]: 33%
- Population Normal (%) [5]: 86%
- Population Pyknosed Nuclei (%) [5]: 20%
- Population Tubulin-Different-Phenotype (%) [5]: 45%
- Total Cell Count [5]: 83
- Population Apoptotic (%) [6]: 50%
- Population Fragmented Nuclei (%) [6]: 4%
- Population Healthy Nuclei (%) [6]: 86%
- Population Hoechst High Intensity Objects (%) [6]: 2%
- Population Membrane Permeable-Phenotype (%) [6]: 5%
- Population Mitotic Cells (%) [6]: 50%
- Population Normal (%) [6]: 97%
- Population Pyknosed Nuclei (%) [6]: 8%
- Population Tubulin-Different-Phenotype (%) [6]: 9%
- Total Cell Count [6]: 116
- Population Apoptotic (%) [7]: 43%
- Population Fragmented Nuclei (%) [7]: 24%
- Population Healthy Nuclei (%) [7]: 48%
- Population Hoechst High Intensity Objects (%) [7]: 12%
- Population Membrane Permeable-Phenotype (%) [7]: 30%
- Population Mitochondria Different-Phenotype (%) [7]: 16%
- Population Mitotic Cells (%) [7]: 56%
- Population Normal (%) [7]: 87%
- Population Pyknosed Nuclei (%) [7]: 27%
- Population Tubulin-Different-Phenotype (%) [7]: 72%
- Total Cell Count [7]: 156
- Population Apoptotic (%) [8]: 33%
- Population Fragmented Nuclei (%) [8]: 5%
- Population Healthy Nuclei (%) [8]: 87%
- Population Hoechst High Intensity Objects (%) [8]: 2%
- Population Membrane Permeable-Phenotype (%) [8]: 1%
- Population Mitochondria Different-Phenotype (%) [8]: 2%
- Population Mitotic Cells (%) [8]: 66%
- Population Normal (%) [8]: 97%
- Population Pyknosed Nuclei (%) [8]: 6%
- Population Tubulin-Different-Phenotype (%) [8]: 31%
- Total Cell Count [8]: 93
- Population Apoptotic (%) [9]: 77%
- Population Fragmented Nuclei (%) [9]: 35%
- Population Healthy Nuclei (%) [9]: 52%
- Population Hoechst High Intensity Objects (%) [9]: 25%
- Population Membrane Permeable-Phenotype (%) [9]: 28%
- Population Mitochondria Different-Phenotype (%) [9]: 0%
- Population Mitotic Cells (%) [9]: 22%
- Population Normal (%) [9]: 74%
- Population Pyknosed Nuclei (%) [9]: 12%
- Population Tubulin-Different-Phenotype (%) [9]: 35%
- Total Cell Count [9]: 99
- Population Apoptotic (%) [10]: 0%
- Population Fragmented Nuclei (%) [10]: 25%
- Population Healthy Nuclei (%) [10]: 74%
- Population Hoechst High Intensity Objects (%) [10]: 13%
- Population Membrane Permeable-Phenotype (%) [10]: 31%
- Population Mitochondria Different-Phenotype (%) [10]: 2%
- Population Mitotic Cells (%) [10]: 0%
- Population Normal (%) [10]: 86%
- Population Pyknosed Nuclei (%) [10]: 0%
- Population Tubulin-Different-Phenotype (%) [10]: 44%
- Total Cell Count [10]: 73
- Population Apoptotic (%) [11]: 46%
- Population Fragmented Nuclei (%) [11]: 24%
- Population Healthy Nuclei (%) [11]: 51%
- Population Hoechst High Intensity Objects (%) [11]: 17%
- Population Membrane Permeable-Phenotype (%) [11]: 29%
- Population Mitochondria Different-Phenotype (%) [11]: 14%
- Population Mitotic Cells (%) [11]: 53%
- Population Normal (%) [11]: 82%
- Population Pyknosed Nuclei (%) [11]: 23%
- Population Tubulin-Different-Phenotype (%) [11]: 73%
- Total Cell Count [11]: 143
- Population Apoptotic (%) [12]: 66%
- Population Fragmented Nuclei (%) [12]: 22%
- Population Healthy Nuclei (%) [12]: 73%
- Population Hoechst High Intensity Objects (%) [12]: 7%
- Population Membrane Permeable-Phenotype (%) [12]: 14%
- Population Mitochondria Different-Phenotype (%) [12]: 4%
- Population Mitotic Cells (%) [12]: 33%
- Population Normal (%) [12]: 92%
- Population Pyknosed Nuclei (%) [12]: 3%
- Population Tubulin-Different-Phenotype (%) [12]: 44%
- Total Cell Count [12]: 99
